Results reported in ChEMBL document CHEMBL1134686, “Design, synthesis, SAR, and biological evaluation of highly potent benzimidazole-spaced phosphono-alpha-amino acid competitive NMDA antagonists of the AP-6 type” (J Med Chem, 2001).
pIC50: −log10 of the molar value.

Legend:
Glutamate NMDA receptor [1] = assay: Displacement of [3H]CPP from rat synaptic membrane glutamate NMDA receptor
Mus musculus = assay: Functional NMDA antagonist activity was confirmed in vivo in mice (intraperitoneally) using an NMDA-induced lethality assay
Glutamate NMDA receptor [2] = assay: Affinity for the NMDA receptor site was assessed by its ability to displace [3H]TCP from its binding site in rat brain; assay type: tissue-based
How it was run: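 Rat whole-brain crude synaptic membranes, resuspended in ice-cold 5.0 mM Tris HCl pH 7.4. Triplicate incubation 1 h at 25 °C with 2.5 nM [³H]TCP, 3 µM L-glutamate and 1 µM glycine. Nonspecific binding defined with 100 µM MK-801. Filtration on PEI-presoaked glass fiber filters, then scintillation counting. IC50 with 95% confidence limits from 5-10 concentrations.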

[3] = target: T1, Glutamate NMDA receptor (Rattus norvegicus) (UniProt P35439+Q00959+Q00960+Q00961+Q62645+Q8VHN2+Q9R1M7); assay: Affinity for the NMDA receptor site was assessed by the ability to displace [3H]CPP from its binding site in rat synaptic membranes at a concentration of 100 uM; assay type: cell membranes
How it was run: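 Rat whole-brain crude synaptic membranes (Triton X-100 treated, frozen), in 50 mM Tris HCl pH 7.6, 0.2-0.5 mg protein. Triplicate incubation 15 min at 23 °C with 8 nM [³H]CPP. Nonspecific binding defined with 1.0 mM NMDA. Bound ligand separated by centrifugation at 48000g, then scintillation counting. Percent inhibition reported at 100 µM.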

[4] = target: T1, Glutamate NMDA receptor (Rattus norvegicus); assay: Affinity for the NMDA receptor site was assessed by its ability to displace [3H]TCP from its binding site in rat brain at a concentration of 100 uM; assay type: tissue-based
Rattus norvegicus [5] = species on record: Rattus norvegicus; assay: Effect on the decrease in volume of infarcted brain tissue in rat; assay type: functional
How it was run: (§1)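 Male Fisher-344 rats under isoflurane, with permanent occlusion of the distal MCA plus the ipsilateral common carotid; body temperature held at 37 °C. Single iv tail-vein bolus of 3 mg/kg in 0.9% NaCl, given 5 min post-occlusion. At 24 h, cresyl violet-stained forebrain sections were taken at 400 µm intervals. Infarct volume by image analysis, mean ± SE, n=27-28 per group.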

Rattus norvegicus [6] = species on record: Rattus norvegicus; assay: Effect on the volume of infarcted brain tissue in rat; assay type: functional; how it was run: as §1
[7] = Mus musculus, ip, read-out: ED50

inhibition [3] [%]	inhibition [4] [%]	Structure (SMILES)	pIC50 (Glutamate NMDA receptor [1])	ED50 (Mus musculus; [7]) [mg/kg]	further results
–	–	NC(Cc1nc2ccc(Cl)cc2n1CP(=O)(O)O)C(=O)O (single isomer, unassigned; (-))	7.66	2.56	pIC50 (Glutamate NMDA receptor [2]): 4.87
–	–	NC(Cc1nc2cc(Cl)c(Cl)cc2n1CP(=O)(O)O)C(=O)O (single isomer, unassigned; (-))	7.74	2.58	–
81	–	NC(Cc1nc2c(Cl)cccc2n1CP(=O)(O)O)C(=O)O (single isomer, unassigned; (-))	–	–	–
39	9.5	NC(Cc1nc2ccccc2n1CCP(=O)(O)O)C(=O)O (single isomer, unassigned; (-))	–	–	–
–	–	NC(Cc1nc2ccccc2n1CP(=O)(O)O)C(=O)O (single isomer, unassigned; (-))	7.11	–	ED50 (Mus musculus): 2.04 mg/kg; pIC50 (Glutamate NMDA receptor [2]): 4.95
–	–	NC(CCc1nc2ccccc2n1CP(=O)(O)O)C(=O)O (single isomer, unassigned; (-))	5.17	–	–
–	–	NC(Cc1nc2cc(Br)ccc2n1CP(=O)(O)O)C(=O)OCc1ccccc1 (stereo not given)	7.25	0.47	pIC50 (Glutamate NMDA receptor [2]): 4.81
–	–	NC(Cc1nc2cc(Cl)ccc2n1CP(=O)(O)O)C(=O)OCc1ccccc1 (stereo not given)	6.82	–	pIC50 (Glutamate NMDA receptor [2]): 4.33
–	–	O=C(O)C1CN(CCCP(=O)(O)O)CCN1 (stereo not given)	–	1	–
–	–	NC(CCCCCP(=O)(O)O)C(=O)O (stereo not given) [AP-7]	–	37.6	–
99.7	88.5	Cc1cc2nc(CC(N)C(=O)O)n(CP(=O)(O)O)c2cc1C (single isomer, unassigned; (-))	–	–	–
–	–	N[C@H](Cc1nc2cc(Cl)ccc2n1CP(=O)(O)O)C(=O)O	8.15	0.13	Decrease (Rattus norvegicus [5]): 45%; Volume (Rattus norvegicus [6]): 51.3 mm**3; pIC50 (Glutamate NMDA receptor [2]): 6.14
73	28.1	NC(Cc1nc2cccc(Cl)c2n1CP(=O)(O)O)C(=O)O (single isomer, unassigned; (-))	–	–	–
–	–	NC(Cc1nc2cc(Cl)c(Cl)cc2n1CP(=O)(O)O)C(=O)O (single isomer, unassigned; (+))	6.00	–	–
–	40	NC(Cc1nc2cc(C(F)(F)F)ccc2n1CP(=O)(O)O)C(=O)O (stereo not given)	6.12	–	–
–	–	NC(CCc1nc2ccccc2n1CP(=O)(O)O)C(=O)O (stereo in doubt; 10)	5.28	–	–
61	0	CCOC(=O)C(N)Cc1nc2ccccc2n1CP(=O)(O)O (single isomer, unassigned; (-))	–	–	–
–	–	O=C(O)[C@@H]1C[C@H](CP(=O)(O)O)CCN1 [SELFOTEL]	–	0.6	–
30	9.5	NC(Cc1nc2ccccc2n1CC(=O)O)C(=O)O (single isomer, unassigned; (-))	–	–	–
–	–	NC(Cc1nc2ccccc2n1CP(=O)(O)O)C(=O)O (stereo in doubt; 8) [listing 2 of 2 here]	–	–	ED50 (Mus musculus): 7.91 mg/kg

Structure (SMILES)	inhibition [3] [%]	inhibition [4] [%]	pIC50 (Glutamate NMDA receptor [1])	ED50 (Mus musculus; [7]) [mg/kg]	further results
NC(Cc1nc2ccccc2n1CP(=O)(O)O)C(=O)O (stereo in doubt; 8) [listing 1 of 2 here]	30	29.1	–	–	–
